# Assay results: ChEMBL document CHEMBL1140232, “Surprising alteration of antibacterial activity of 5"-modified neomycin against resistant bacteria” (2008)
# Experiments:
# Enterococcus [1] = experiment: Activity of Enterococcus APH(3')-3a
# Enterococcus [2] = experiment: Ratio of kcat to Km of Enterococcus APH(3')-3a
# Escherichia coli [3] = experiment: Antibacterial activity against Escherichia coli TG1 pET28a plasmid encoded for APH(3')-3a after 12 to 18 hrs; type: functional
# How it was run: (§1)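 Broth microdilution. Bacterial suspension adjusted with broth to absorbance 0.08–0.1 at 625 nm, diluted further in broth, and mixed in wells with 2-fold serial dilutions of compound. Plates incubated at 35°C for 12–18 h. MIC is the lowest concentration inhibiting growth; each determination repeated at least three times.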
# Klebsiella pneumoniae [4] = experiment: Antibacterial activity against ampicillin-resistant and aminoglycosides-susceptible Klebsiella pneumoniae ATCC 13883 after 12 to 18 hrs; type: functional
# How it was run: (§2)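 Broth microdilution MIC. Culture diluted with broth to an absorbance of 0.08–0.1 at 625 nm. 100 μL of this was diluted into 10 mL broth and dispensed into 96-well plates. Each well received 50 μL inoculum plus 50 μL of a 2-fold compound dilution series. Plates were incubated at 35°C for 12–18 h. MIC is the lowest concentration that inhibits growth, from at least three repeats.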
# Klebsiella pneumoniae [5] = experiment: Antibacterial activity against multidrug-resistant Klebsiella pneumoniae ATCC 700603 isolate after 12 to 18 hrs; type: functional; how it was run: as §2
# Staphylococcus aureus [6] = experiment: Antibacterial activity against methicillin-resistant Staphylococcus aureus ATCC 33591 after 12 to 18 hrs; type: functional; how it was run: as §2
# Pseudomonas aeruginosa = experiment: Antibacterial activity against aminoglycosides-resistant Pseudomonas aeruginosa ATCC 27853 expressing APH(3')-2b after 12 to 18 hrs; type: functional; how it was run: as §2
# Enterococcus faecalis [7] = experiment: Antibacterial activity against vancomycin-susceptible and aminoglycosides-resistant Enterococcus faecalis ATCC 29212 after 12 to 18 hrs; type: functional; how it was run: as §2
# Enterococcus faecalis [8] = experiment: Antibacterial activity against vancomycin-resistant Enterococcus faecalis ATCC 51299 expressing vanB, ant(6)-1, aac(6')-aph(2') resistant gene after 12 to 18 hrs; type: functional; how it was run: as §2
# Escherichia coli [9] = experiment: Antibacterial activity against aminoglycoside-susceptible Escherichia coli ATCC 25922 after 12 to 18 hrs; type: functional; how it was run: as §1
# Staphylococcus aureus [10] = experiment: Antibacterial activity against aminoglycoside-susceptible Staphylococcus aureus ATCC 25923 after 12 to 18 hrs; type: functional; how it was run: as §1
# Escherichia coli [11] = experiment: Antibacterial activity against aminoglycoside-susceptible Escherichia coli TG1 after 12 to 18 hrs; type: functional; how it was run: as §1
# Escherichia coli [12] = experiment: Antibacterial activity against Escherichia coli TG1 pSF815 plasmid encoded for AAC(6')/APH(2') after 12 to 18 hrs; type: functional; how it was run: as §1
# Escherichia coli [13] = experiment: Antibacterial activity against Escherichia coli TG1 pTZ19U-3 plasmid encoded for APH(3')-1 after 12 to 18 hrs; type: functional; how it was run: as §1
Compound,Km (Enterococcus [1]) [µM],Vmax (Enterococcus [1]) [µmol/min/mg],kcat (Enterococcus [1]) [s⁻¹],kcat/Km (Enterococcus [2]) [×10⁴ /M/s],MIC (Escherichia coli [3]) [µg/mL],MIC (Klebsiella pneumoniae [4]) [µg/mL],MIC (Klebsiella pneumoniae [5]) [µg/mL],MIC (Staphylococcus aureus [6]) [µg/mL],MIC (Pseudomonas aeruginosa) [µg/mL],MIC (Enterococcus faecalis [7]) [µg/mL],MIC (Enterococcus faecalis [8]) [µg/mL],MIC (Escherichia coli [9]) [µg/mL],MIC (Staphylococcus aureus [10]) [µg/mL],MIC (Escherichia coli [11]) [µg/mL],MIC (Escherichia coli [12]) [µg/mL],MIC (Escherichia coli [13]) [µg/mL]
NCC[C@H](O)C(=O)N[C@@H]1C[C@H](N)[C@@H](O[C@H]2O[C@H](CN)[C@@H](O)[C@H](O)[C@H]2O)[C@H](O)[C@H]1O[C@H]1O[C@H](CO)[C@@H](O)[C@H](N)[C@H]1O [AMIKACIN],57.4,2.75,1.38,2.4,1,1,0.5,8,0.5,32,≥ 250,,,,,
NC[C@@H]1O[C@H](O[C@H]2[C@@H](O)[C@H](O[C@@H]3[C@@H](O)[C@H](N)C[C@H](N)[C@H]3O[C@H]3O[C@H](CN)[C@@H](O)[C@H](O)[C@H]3N)O[C@@H]2CO)[C@H](N)[C@@H](O)[C@@H]1O [FRAMYCETIN],6,3.22,1.61,26.8,64,4,16,125,64,64,≥ 250,4,1,4,4,≥ 2000
CN[C@H](CC(C)C)C(=O)N[C@H]1C(=O)N[C@@H](CC(N)=O)C(=O)N[C@H]2C(=O)N[C@H]3C(=O)N[C@H](C(=O)N[C@H](C(=O)O)c4cc(O)cc(O)c4-c4cc3ccc4O)[C@H](O)c3ccc(c(Cl)c3)Oc3cc2cc(c3O[C@@H]2O[C@H](CO)[C@@H](O)[C@H](O)[C@H]2O[C@H]2C[C@](C)(N)[C@H](O)[C@H](C)O2)Oc2ccc(cc2Cl)[C@H]1O [VANCOMYCIN],,,,,,,,,,,125,,,,,
CCCCCCCCCCCCCCCCCC(=O)NC[C@H]1O[C@@H](O[C@@H]2[C@@H](O)[C@H](N)C[C@H](N)[C@H]2O[C@H]2O[C@H](CN)[C@@H](O)[C@H](O)[C@H]2N)[C@H](O)[C@@H]1O[C@H]1O[C@@H](CN)[C@@H](O)[C@H](O)[C@H]1N,60,0.84,0.42,0.7,2,8,32,4,8,4,8,4,4,2,32,8
GENTAMICIN,,,,,,1,8,2,,8,> 250,,,,,
NCC(=O)NC[C@H]1O[C@@H](O[C@@H]2[C@@H](O)[C@H](N)C[C@H](N)[C@H]2O[C@H]2O[C@H](CN)[C@@H](O)[C@H](O)[C@H]2N)[C@H](O)[C@@H]1O[C@H]1O[C@@H](CN)[C@@H](O)[C@H](O)[C@H]1N,75,0.88,0.44,0.6,32,4,8,16,8,32,≥ 250,16,1,8,8,500
CCCCCCCCCCCCCCCC(=O)NC[C@H]1O[C@@H](O[C@@H]2[C@@H](O)[C@H](N)C[C@H](N)[C@H]2O[C@H]2O[C@H](CN)[C@@H](O)[C@H](O)[C@H]2N)[C@H](O)[C@@H]1O[C@H]1O[C@@H](CN)[C@@H](O)[C@H](O)[C@H]1N,58,0.85,0.42,0.72,1,8,16,2,4,2,4,4,2,2,16,8
